Laboratory results reported in ChEMBL document CHEMBL3286300, “Fluorine modulates species selectivity in the triazolopyrimidine class of Plasmodium falciparum dihydroorotate dehydrogenase inhibitors” (J Med Chem, 2014).

Assays:
[1] = biological target: Dihydroorotate dehydrogenase (quinone), mitochondrial (Mus musculus, UniProt O35435); assay: Inhibition of mouse DHODH (amino acid residues 30 to 396) expressed in Escherichia coli BL21 cells assessed as orotic acid production using dihydroorotate as substrate by DCIP dye-based assay
In short: (§1)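 Assay buffer 100 mM Hepes pH 8.0, 150 mM NaCl, 10% glycerol, 0.1% Triton, with 0.2 mM DHO, 0.02 mM CoQD and 0.12 mM DCIP. DCIP reduction read at 600 nm, 25 °C, started with 2–10 nM enzyme. Inhibitor 0.01–100 μM in 3-fold steps, triplicate. IC50 from a three-parameter fit of vi/vo.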

[2] = Partition coefficient, log D of the compound at pH 7.4 by chromatography; assay type: physicochemical; details: octanol/water
In short: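 LogD at pH 7.4 estimated from chromatographic retention, compared against standards of known partition coefficient.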

[3] = Inhibition of dog DHODH (amino acid residues 48 to 414) expressed in Escherichia coli BL21 cells assessed as orotic acid production using dihydroorotate as substrate by DCIP dye-based assay; set-up: species or system Canis lupus familiaris; in short: as §1
Plasmodium falciparum = assay: Antimalarial activity against Plasmodium falciparum 3D7 infected in RBC after 72 hrs by SYBR green dye based flow cytometry; assay type: functional, organism-based; details: 3D7, 72 h
[4] = biological target: T1, Dihydroorotate dehydrogenase (quinone), mitochondrial (Rattus norvegicus, UniProt Q63707); assay: Inhibition of rat DHODH (amino acid residues 30 to 396) expressed in Escherichia coli BL21 cells assessed as orotic acid production using dihydroorotate as substrate by DCIP dye-based assay; in short: as §1
[5] = biological target: T2, Dihydroorotate dehydrogenase (quinone), mitochondrial (Homo sapiens, UniProt Q02127); assay: Inhibition of C-terminal His6-tagged human DHODH (amino acid residues 30 to 396) expressed in Escherichia coli BL21 cells assessed as orotic acid production using dihydroorotate as substrate by DCIP dye-based assay; in short: as §1
[6] = Inhibition of C-terminal His6-tagged human DHODH (amino acid residues 30 to 396) H56A mutant expressed in Escherichia coli BL21 cells assessed as orotic acid production using dihydroorotate as substrate by direct assay in presence of oxygen depleting system
[7] = biological target: T3, Dihydroorotate dehydrogenase (Plasmodium falciparum, UniProt Q54A96); assay: Binding affinity to Plasmodium falciparum DHODH by isothermal titration calorimetry
T3 sequence (Q54A96 whole entry): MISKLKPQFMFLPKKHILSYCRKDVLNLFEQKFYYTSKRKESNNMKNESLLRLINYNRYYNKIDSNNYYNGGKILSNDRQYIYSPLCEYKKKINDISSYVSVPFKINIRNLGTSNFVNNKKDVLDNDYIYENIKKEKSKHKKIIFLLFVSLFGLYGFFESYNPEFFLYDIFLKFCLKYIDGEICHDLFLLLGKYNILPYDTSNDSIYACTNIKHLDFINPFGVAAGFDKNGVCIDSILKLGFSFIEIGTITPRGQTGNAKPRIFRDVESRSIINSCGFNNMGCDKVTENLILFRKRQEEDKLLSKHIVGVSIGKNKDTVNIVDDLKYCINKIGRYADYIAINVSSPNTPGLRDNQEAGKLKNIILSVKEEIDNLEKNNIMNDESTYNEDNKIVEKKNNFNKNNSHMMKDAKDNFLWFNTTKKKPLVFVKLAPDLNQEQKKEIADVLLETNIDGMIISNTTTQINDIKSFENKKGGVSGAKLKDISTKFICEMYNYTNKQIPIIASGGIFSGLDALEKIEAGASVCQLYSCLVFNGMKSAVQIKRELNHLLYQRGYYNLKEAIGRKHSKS
In short: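 ITC at 30 °C in 10 mM Hepes pH 7.8, 20 mM NaCl, 5% glycerol, 1 mM LDAO, 0.2% DMSO. PfDHODH (5–10 μM) in the cell was titrated with 50 μM inhibitor. Triplicate runs.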

[8] = biological target: T2, Dihydroorotate dehydrogenase (quinone), mitochondrial; assay: Inhibition of C-terminal His6-tagged human DHODH (amino acid residues 33 to 396) expressed in Escherichia coli BL21 cells assessed as orotic acid production using dihydroorotate as substrate by direct assay in presence of oxygen depleting system
[9] = Inhibition of C-terminal His6-tagged human DHODH (amino acid residues 30 to 396) L46A mutant expressed in Escherichia coli BL21 cells assessed as orotic acid production using dihydroorotate as substrate by direct assay in presence of oxygen depleting system
[10] = biological target: T3, Dihydroorotate dehydrogenase; assay: Inhibition of N-terminal His6-tagged recombinant Plasmodium falciparum DHODH (amino acid residues 158 to 569) expressed in Escherichia coli BL21 cells assessed as orotic acid production using dihydroorotate as substrate by DCIP dye-based assay
In short: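 The assay buffer was 100 mM Hepes pH 8.0, 150 mM NaCl, 10% glycerol, 0.1% Triton, with 0.2 mM DHO, 0.02 mM CoQD and 0.12 mM DCIP. Runs started with 2–10 nM enzyme at 25 °C, reading A600 initial rates. Inhibitor was 0.01–100 μM in 3-fold steps, in triplicate. IC50 came from a three-parameter log[I]-response fit.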

[11] = Inhibition of C-terminal His6-tagged human DHODH (amino acid residues 30 to 396) L359A mutant expressed in Escherichia coli BL21 cells assessed as orotic acid production using dihydroorotate as substrate by direct assay in presence of oxygen depleting system
[12] = Inhibition of C-terminal His6-tagged human DHODH (amino acid residues 30 to 396) R136A mutant expressed in Escherichia coli BL21 cells assessed as orotic acid production using dihydroorotate as substrate by direct assay in presence of oxygen depleting system
BL21 [13] = assay: Selectivity ratio of IC50 for C-terminal His6-tagged human DHODH (amino acid residues 30 to 396) expressed in Escherichia coli BL21 cells to IC50 for N-terminal His6-tagged recombinant Plasmodium falciparum DHODH (amino acid residues 158 to 569) expressed in Escherichia coli BL21 cells
BL21 [14] = assay: Ratio of IC50 for C-terminal His6-tagged human DHODH (amino acid residues 30 to 396) L359A mutant expressed in Escherichia coli BL21 cells to IC50 for C-terminal His6-tagged wild type human DHODH (amino acid residues 30 to 396) expressed in Escherichia coli BL21 cells
BL21 [15] = assay: Ratio of IC50 for C-terminal His6-tagged human DHODH (amino acid residues 30 to 396) L46A mutant expressed in Escherichia coli BL21 cells to IC50 for C-terminal His6-tagged wild type human DHODH (amino acid residues 30 to 396) expressed in Escherichia coli BL21 cells
BL21 [16] = assay: Ratio of IC50 for C-terminal His6-tagged human DHODH (amino acid residues 30 to 396) R136A mutant expressed in Escherichia coli BL21 cells to IC50 for C-terminal His6-tagged wild type human DHODH (amino acid residues 30 to 396) expressed in Escherichia coli BL21 cells
[17] = biological target: T1, Dihydroorotate dehydrogenase (quinone), mitochondrial; assay: Binding affinity to rat DHODH by isothermal titration calorimetry
In short: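 Run at 30 °C in 10 mM Hepes pH 7.8, 20 mM NaCl, 5% glycerol, 1 mM LDAO, 0.2% DMSO. Rat DHODH (5–8 μM) in the cell, titrated with 50 μM inhibitor. Triplicate runs, analysed with NITPIC and SEDPHAT.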

T1 sequence (Q63707 whole entry, the tested form may be a part): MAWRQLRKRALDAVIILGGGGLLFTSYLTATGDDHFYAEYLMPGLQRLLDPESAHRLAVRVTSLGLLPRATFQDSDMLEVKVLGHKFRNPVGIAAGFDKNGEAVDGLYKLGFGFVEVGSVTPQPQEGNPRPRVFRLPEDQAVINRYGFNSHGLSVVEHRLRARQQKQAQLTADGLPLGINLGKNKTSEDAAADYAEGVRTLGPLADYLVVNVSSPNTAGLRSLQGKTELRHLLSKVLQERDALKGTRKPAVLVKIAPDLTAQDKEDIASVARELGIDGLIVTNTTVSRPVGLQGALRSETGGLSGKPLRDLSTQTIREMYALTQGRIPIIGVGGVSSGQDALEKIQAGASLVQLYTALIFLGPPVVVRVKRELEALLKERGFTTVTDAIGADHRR
Sequence of Dihydroorotate dehydrogenase (quinone), mitochondrial (Mus musculus, UniProt O35435) (O35435 whole entry, the tested form may be a part): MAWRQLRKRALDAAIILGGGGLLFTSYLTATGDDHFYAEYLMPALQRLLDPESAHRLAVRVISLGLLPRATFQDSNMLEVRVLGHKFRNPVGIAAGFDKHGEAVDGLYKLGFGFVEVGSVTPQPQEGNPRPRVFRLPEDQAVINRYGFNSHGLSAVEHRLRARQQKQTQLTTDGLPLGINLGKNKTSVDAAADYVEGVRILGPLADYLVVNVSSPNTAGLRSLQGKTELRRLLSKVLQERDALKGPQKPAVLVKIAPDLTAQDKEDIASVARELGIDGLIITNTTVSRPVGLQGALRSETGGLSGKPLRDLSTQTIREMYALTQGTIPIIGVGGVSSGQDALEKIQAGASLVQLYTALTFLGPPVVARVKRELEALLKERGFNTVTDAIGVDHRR
T2 sequence (Q02127 whole entry, the tested form may be a part): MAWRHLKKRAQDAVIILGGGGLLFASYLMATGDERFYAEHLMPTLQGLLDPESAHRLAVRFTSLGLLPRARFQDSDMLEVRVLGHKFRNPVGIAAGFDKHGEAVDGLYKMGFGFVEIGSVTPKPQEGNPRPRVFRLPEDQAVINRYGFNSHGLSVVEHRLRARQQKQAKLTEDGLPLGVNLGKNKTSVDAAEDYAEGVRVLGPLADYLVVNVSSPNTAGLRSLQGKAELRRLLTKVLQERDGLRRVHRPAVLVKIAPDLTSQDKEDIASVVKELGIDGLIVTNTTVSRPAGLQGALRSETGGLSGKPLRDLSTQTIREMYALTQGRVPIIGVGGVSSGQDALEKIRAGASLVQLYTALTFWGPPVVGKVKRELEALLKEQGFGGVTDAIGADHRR

Structure (SMILES)	IC50 [1] [nM]	logD [2]	IC50 [3] [nM]	IC50 (Plasmodium falciparum) [nM]	IC50 [4] [nM]	IC50 [5] [nM]	IC50 [6] [nM]	Kd [7] [nM]	IC50 [8] [nM]	IC50 [9] [nM]	IC50 [10] [nM]	IC50 [11] [nM]	IC50 [12] [nM]	Ratio IC50 (BL21 [13])	Ratio IC50 (BL21 [14])	Ratio IC50 (BL21 [15])	Ratio IC50 (BL21 [16])	Kd [17] [nM]
Cc1cc(Nc2ccc(C(F)(F)F)cc2)n2ncnc2n1	> 100000	3.55	> 100000	–	–	–	–	–	–	–	–	–	–	–	–	–	–	–
Cc1cc(Nc2ccc(C(F)(F)F)cc2)n2nc(C(F)(F)F)nc2n1	9700	–	86000	6.3	3500	> 100000	–	–	–	–	–	–	–	–	–	–	–	–
Cc1cc(Nc2ccc(C(F)(F)F)cc2)n2nc(C(C)(F)F)nc2n1	–	4.05	> 100000	3.6	–	> 100000	> 100000	27	> 100000	> 100000	46	> 100000	> 100000	–	–	–	–	–
Cc1cc(Nc2cc(F)c(C(F)(F)F)c(F)c2)n2ncnc2n1	> 30000	–	> 100000	–	37000	> 100000	–	–	–	–	–	–	–	> 769	–	–	–	–
Cc1cc(Nc2cc(F)c(C(F)(F)F)c(F)c2)n2nc(C(F)(F)F)nc2n1	88	5.01	320	1.8	49	1600	900	9.6	2100	> 100000	22	35000	> 100000	–	10	50	50	–
Cc1cc(Nc2ccc(C(F)(F)F)c(F)c2)n2nc(C(C)(F)F)nc2n1	1600	4.25	7200	3.9	800	17000	67000	9.8	45000	> 100000	35	> 100000	> 100000	–	–	–	–	–
Cc1cc(Nc2cc(F)c(C(F)(F)F)c(F)c2)n2nc(C(C)(F)F)nc2n1	180	4.46	700	12	130	2100	5300	5.1	2700	> 100000	20	> 100000	> 100000	100	> 50	50	50	48
